The source made the active and inactive calls. No cut-off for these calls is given here.
Tests used:
D(2) dopamine receptor [1] = molecular target: T1, D(2) dopamine receptor (Homo sapiens, UniProt P14416); experiment: in vitro binding affinity was determined on human Dopamine receptor D2L expressed in chinese hamster ovary(CHO) K-1 cells using [3H]spiperone as radioligand.; format: cell-based, CHO-K1
Summary of the method: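 Antagonist binding: displacement of [³H]spiperone from human DA D2L, D3 or D4.2 receptors expressed in CHO K-1 cells; Ki as mean of three separate experiments, varying by no more than 25%; high- and low-affinity Ki reported separately where applicable.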

[2] = Inhibitory concentration of lipid peroxidation (LPO).; format: functional
D(3) dopamine receptor [3] = molecular target: D(3) dopamine receptor (Homo sapiens, UniProt P35462); experiment: in vitro binding affinity was determined on human Dopamine receptor D3 expressed in chinese hamster ovary(CHO) K-1 cells using [3H]spiperone as radioligand.; format: cell-based, CHO-K1
D(3) dopamine receptor (Homo sapiens, UniProt P35462), sequence (P35462 whole entry): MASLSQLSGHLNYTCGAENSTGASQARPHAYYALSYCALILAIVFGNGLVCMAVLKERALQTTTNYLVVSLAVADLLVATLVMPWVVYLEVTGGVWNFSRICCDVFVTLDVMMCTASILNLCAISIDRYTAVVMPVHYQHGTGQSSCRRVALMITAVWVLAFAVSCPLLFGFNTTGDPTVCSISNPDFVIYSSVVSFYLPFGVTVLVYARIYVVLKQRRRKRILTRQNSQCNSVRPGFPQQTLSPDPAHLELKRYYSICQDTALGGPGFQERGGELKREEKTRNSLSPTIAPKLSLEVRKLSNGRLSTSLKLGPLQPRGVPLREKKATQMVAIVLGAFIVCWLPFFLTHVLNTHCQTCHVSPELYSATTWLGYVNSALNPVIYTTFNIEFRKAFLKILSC

D(2) dopamine receptor [4] = molecular target: T1, D(2) dopamine receptor; experiment: in vitro binding affinity was determined on human Dopamine receptor D2L expressed in chinese hamster ovary(CHO) K-1 cells using [3H]-0437 as radioligand.; format: cell-based, CHO-K1
Summary of the method: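 Human DA D2L receptor expressed in CHO K-1 cells; agonist radioligand displacement ([³H]N-0437 or [³H]NPA); Ki as mean of three separate experiments, varying by no more than 25%.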

[5] = molecular target: D(2) dopamine receptor (Rattus norvegicus) (UniProt P61169); experiment: Inhibition of quinpirole (30 nM)-stimulated [3H]thymidine uptake in CHO-L6 cells transfected with the rat Dopamine receptor D2L; compound is active showing test concentration ranging from 0.1 nM - 1 uM; format: functional, cell-based
D(2) dopamine receptor (Rattus norvegicus), sequence (P61169 whole entry): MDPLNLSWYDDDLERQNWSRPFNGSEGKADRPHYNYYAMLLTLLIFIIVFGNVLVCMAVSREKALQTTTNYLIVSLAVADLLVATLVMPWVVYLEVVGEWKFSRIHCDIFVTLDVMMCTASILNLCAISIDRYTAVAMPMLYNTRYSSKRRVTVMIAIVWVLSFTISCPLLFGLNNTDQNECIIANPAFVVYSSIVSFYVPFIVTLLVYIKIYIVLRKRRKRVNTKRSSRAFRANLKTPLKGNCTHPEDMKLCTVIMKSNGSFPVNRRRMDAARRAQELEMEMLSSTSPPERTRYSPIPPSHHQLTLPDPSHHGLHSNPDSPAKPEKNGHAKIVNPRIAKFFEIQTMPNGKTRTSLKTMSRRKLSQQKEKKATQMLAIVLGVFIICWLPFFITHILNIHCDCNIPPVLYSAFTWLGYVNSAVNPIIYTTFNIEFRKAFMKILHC

D(2) dopamine receptor [6] = molecular target: T2, D(2) dopamine receptor (Rattus norvegicus, UniProt P61169); experiment: Effective concentration was determined as thymidine uptake in CHO-L6 cells transfected with the rat Dopamine receptor D2L by mitogenesis assay; format: functional, cell-based
T2 sequence (P61169 whole entry): as above
Summary of the method: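 Agonism read as [³H]thymidine uptake (mitogenesis) in CHO-L6 cells transfected with rat DA D2L receptor; intrinsic activity expressed relative to quinpirole (full agonist, IA 100%); test concentrations 0.1 nM to 1 µM; means of three determinations ± SEM.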

D(3) dopamine receptor [7] = molecular target: T3, D(3) dopamine receptor (Rattus norvegicus, UniProt P19020); experiment: Effective concentration was determined as thymidine uptake in CHO-L6 cells transfected with the rat Dopamine receptor D3 by mitogenesis assay; format: functional, cell-based
T3 sequence (P19020 whole entry): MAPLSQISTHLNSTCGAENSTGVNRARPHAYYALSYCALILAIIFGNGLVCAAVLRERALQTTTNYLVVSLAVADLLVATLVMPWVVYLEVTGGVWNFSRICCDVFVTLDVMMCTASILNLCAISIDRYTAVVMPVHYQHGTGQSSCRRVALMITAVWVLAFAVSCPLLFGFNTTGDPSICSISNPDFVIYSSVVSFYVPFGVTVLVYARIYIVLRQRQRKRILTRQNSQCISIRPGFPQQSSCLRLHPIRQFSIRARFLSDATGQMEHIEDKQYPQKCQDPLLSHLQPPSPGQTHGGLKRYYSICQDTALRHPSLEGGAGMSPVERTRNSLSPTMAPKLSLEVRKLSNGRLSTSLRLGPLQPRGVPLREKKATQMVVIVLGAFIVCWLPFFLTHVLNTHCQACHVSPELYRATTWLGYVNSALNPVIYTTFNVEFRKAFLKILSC

[8] = molecular target: D(3) dopamine receptor (Rattus norvegicus) (UniProt P19020); conditions: CHO-L6
D(3) dopamine receptor (Rattus norvegicus), sequence (P19020 whole entry): as above

[9] = molecular target: D(2) dopamine receptor (Rattus norvegicus) (UniProt P61169); experiment: compound was tested for intrinsic activity for thymidine uptake in CHO-L6 cells transfected with rat Dopamine receptor D2L; format: functional, cell-based
Summary of the method: (§1)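 Mitogenesis assay for agonism: [³H]thymidine uptake measured in CHO-L6 cells transfected with rat D2L receptor. Intrinsic activity expressed relative to quinpirole, taken as full agonist (IA 100%). Means of three determinations.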

[10] = molecular target: D(3) dopamine receptor (Rattus norvegicus) (UniProt P19020); conditions: CHO-L6; remark: listed apart in the source
D(4) dopamine receptor = molecular target: T4, D(4) dopamine receptor (Homo sapiens, UniProt P21917); experiment: in vitro binding affinity was determined on human Dopamine receptor D4 expressed in chinese hamster ovary(CHO) K-1 cells using [3H]spiperone as radioligand.; format: cell-based, CHO-K1
T4 sequence (P21917 whole entry): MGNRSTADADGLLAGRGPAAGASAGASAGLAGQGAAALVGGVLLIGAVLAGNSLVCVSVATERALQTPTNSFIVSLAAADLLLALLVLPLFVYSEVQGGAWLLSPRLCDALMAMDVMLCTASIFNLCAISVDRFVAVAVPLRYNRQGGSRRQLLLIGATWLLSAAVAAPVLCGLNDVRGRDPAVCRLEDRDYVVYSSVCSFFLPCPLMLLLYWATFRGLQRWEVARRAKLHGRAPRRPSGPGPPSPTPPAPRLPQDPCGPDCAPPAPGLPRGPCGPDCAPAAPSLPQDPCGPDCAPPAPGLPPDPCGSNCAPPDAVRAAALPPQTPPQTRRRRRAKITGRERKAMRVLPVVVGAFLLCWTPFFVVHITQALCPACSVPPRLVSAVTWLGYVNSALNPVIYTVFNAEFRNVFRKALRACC
Summary of the method: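 Displacement of [³H]spiperone from human D4.2 receptors expressed in CHO K-1 cells; Ki values are means of three separate experiments, which varied by no more than 25%.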

[11] = molecular target: D(2) dopamine receptor (Rattus norvegicus) (UniProt P61169); experiment: Inhibition of quinpirole (30 nM)-stimulated [3H]thymidine uptake in CHO-L6 cells transfected with the rat Dopamine receptor D2L; NA is not active; format: functional, cell-based
D(3) dopamine receptor [12] = molecular target: T3, D(3) dopamine receptor; experiment: Effective concentration was determined as thymidine uptake in CHO-L6 cells transfected with the rat Dopamine receptor D3 by mitogenesis assay (intrinsic activity)
D(2) dopamine receptor [13] = molecular target: T1, D(2) dopamine receptor; experiment: in vitro binding affinity was determined on human Dopamine receptor D2L expressed in chinese hamster ovary(CHO) K-1 cells using [3H]NPA as radioligand.; format: cell-based, CHO-K1
Summary of the method: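 Displacement of agonist radioligand [³H]NPA from human D2L receptors expressed in CHO K-1 cells. Ki is the mean of three separate experiments, with results varying by no more than 25%.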

D(2) dopamine receptor [14] = molecular target: T2, D(2) dopamine receptor; experiment: Effective concentration was determined as thymidine uptake in CHO-L6 cells transfected with the rat Dopamine receptor D2L by mitogenesis assay (intrinsic activity); format: functional, cell-based; summary of the method: as §1
[15] = molecular target: D(2) dopamine receptor (Rattus norvegicus) (UniProt P61169); experiment: Inhibition of quinpirole (30 nM)-stimulated [3H]thymidine uptake in CHO-L6 cells transfected with the rat Dopamine receptor D2L;compound is active showing test concentration ranging from 0.1 nM - 1 uM; format: functional, cell-based
[16] = Log d of compound was determined; format: physicochemical; conditions: octanol/water

T1 sequence (P14416 whole entry): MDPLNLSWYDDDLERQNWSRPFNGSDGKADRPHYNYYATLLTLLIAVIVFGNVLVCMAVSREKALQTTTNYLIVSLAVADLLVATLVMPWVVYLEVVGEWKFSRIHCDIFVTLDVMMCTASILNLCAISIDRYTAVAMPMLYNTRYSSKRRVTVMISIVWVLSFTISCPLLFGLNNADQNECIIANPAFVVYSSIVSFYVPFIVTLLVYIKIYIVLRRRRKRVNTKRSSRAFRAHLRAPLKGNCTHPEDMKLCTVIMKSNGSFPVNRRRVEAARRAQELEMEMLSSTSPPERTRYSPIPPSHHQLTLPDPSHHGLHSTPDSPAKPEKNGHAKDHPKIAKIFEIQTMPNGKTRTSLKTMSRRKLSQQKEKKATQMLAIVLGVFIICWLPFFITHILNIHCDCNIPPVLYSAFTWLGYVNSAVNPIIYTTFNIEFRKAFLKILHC

Ki (D(2) dopamine receptor [1]) [nM]	IC50 [2] [nM]	Ki (D(3) dopamine receptor [3]) [nM]	Ki (D(2) dopamine receptor [4]) [nM]	Inhibitory activity [5]	EC50 (D(2) dopamine receptor [6]) [nM]	Compound	EC50 (D(3) dopamine receptor [7]) [nM]	Inhibitory activity [8]	Intrinsic activity [9] [%]	Inhibitory activity [10]	IC50 (D(4) dopamine receptor) [nM]	NA [11]	EC50 (D(3) dopamine receptor [12]) [nM]	Ki (D(2) dopamine receptor [13]) [nM]	EC50 (D(2) dopamine receptor [14]) [nM]	Inhibitory activity [15]	Ki (D(4) dopamine receptor) [nM]	logD [16]
3510	5000	1400	536			CCCN(CCC)C1COc2c(ccc3sc(N)nc23)C1 (centres undefined)												
5920	50000	510	47	Active	148	CCCN(CCC)C1COc2ccc3nc(N)sc3c2C1 (centres undefined)	> 1000	Active	7									
	> 100000	> 10000				CCCNC1Cc2cc3nc(N)sc3cc2C1 (centres undefined)								1350			> 3330	0.19

More lines, now with the values behind:

Compound	Ki (D(2) dopamine receptor [1]) [nM]	IC50 [2] [nM]	Ki (D(3) dopamine receptor [3]) [nM]	Ki (D(2) dopamine receptor [4]) [nM]	Inhibitory activity [5]	EC50 (D(2) dopamine receptor [6]) [nM]	EC50 (D(3) dopamine receptor [7]) [nM]	Inhibitory activity [8]	Intrinsic activity [9] [%]	Inhibitory activity [10]	IC50 (D(4) dopamine receptor) [nM]	NA [11]	EC50 (D(3) dopamine receptor [12]) [nM]	Ki (D(2) dopamine receptor [13]) [nM]	EC50 (D(2) dopamine receptor [14]) [nM]	Inhibitory activity [15]	Ki (D(4) dopamine receptor) [nM]	logD [16]
CCCN(CCC)C1Cc2ccc3nc(N)sc3c2C1 (centres undefined)		30000	11						71	Active	> 10000	inactive	> 1000	500	18.7			
CCCN[C@H]1CCc2nc(N)sc2C1 [PRAMIPEXOLE]							0.21		90									
CCCN(CCC)C1Cc2cc3nc(N)sc3cc2C1 (centres undefined)		60000	1.4					Active	28				> 1000	27	5.7	Active	272	1.66

Source: ChEMBL document CHEMBL1133651, “Thiazoloindans and thiazolobenzopyrans: a novel class of orally active central dopamine (partial) agonists” (J Med Chem, 2000)
